Data from ChEMBL document CHEMBL1800004, “Discovery of 4-anilinofuro[2,3-b]quinoline derivatives as selective and orally active compounds against non-small-cell lung cancers” (J Med Chem, 2011).

How the values were obtained:
Assay type in all cases: functional
[1] = system: NCI-H460; experiment: Anticancer activity against human NCI-H460 cells assessed as cell growth at 20 ug/mL after 48 hrs by SRB assay relative to control; settings: NCI-H460, 48 h, read-out: Activity
How it was run: (§1)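 Cells were inoculated and preincubated in microtiter plates. Compounds were dissolved in DMSO, diluted in culture medium, and tested at 20.0 and 4.0 μg/mL for 48 h. The end-point used sulforhodamine B protein staining, and growth was expressed as percent of untreated control cells.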

[2] = system: SF-268; experiment: Anticancer activity against human SF268 cells assessed as cell growth at 4 ug/mL after 48 hrs by SRB assay relative to control; settings: SF-268, 48 h, read-out: Activity; how it was run: as §1
[3] = system: SF-268; experiment: Anticancer activity against human SF268 cells assessed as cell growth at 20 ug/mL after 48 hrs by SRB assay relative to control; settings: SF-268, 48 h, read-out: Activity; how it was run: as §1
[4] = system: MCF7; experiment: Anticancer activity against human MCF7 cells assessed as cell growth at 4 ug/mL after 48 hrs by SRB assay relative to control; settings: MCF7, 48 h, read-out: Activity; how it was run: as §1
[5] = system: NCI-H460; experiment: Anticancer activity against human NCI-H460 cells assessed as cell growth at 4 ug/mL after 48 hrs by SRB assay relative to control; settings: NCI-H460, 48 h, read-out: Activity; how it was run: as §1
[6] = system: MCF7; experiment: Anticancer activity against human MCF7 cells assessed as cell growth at 20 ug/mL after 48 hrs by SRB assay relative to control; settings: MCF7, 48 h, read-out: Activity; how it was run: as §1

Structure (SMILES) | growth at 20 µg/mL [1] [%] | growth at 4 µg/mL [2] [%] | growth at 20 µg/mL [3] [%] | growth at 4 µg/mL [4] [%] | growth at 4 µg/mL [5] [%] | growth at 20 µg/mL [6] [%]
C/C(=N\OCCN1CCCC1)c1ccc(Nc2c3ccccc3nc3occ(Cl)c23)cc1 | -1 | 86 | -3 | 86 | 69 | -2
COc1ccc2c(Nc3ccc(/C(C)=N/OCCN4CCOCC4)cc3)c3ccoc3nc2c1 | 44 | 110 | 92 | 76 | 96 | 25
COc1ccc2c(Nc3ccc(/C(C)=N/OCCN4CCOCC4)cc3)c3c(Cl)coc3nc2c1 | 68 | 104 | 108 | 85 | 97 | 37
NS(=O)(=O)c1ccc(Nc2c3ccccc3nc3occ(Cl)c23)cc1 | 79 | 98 | 96 | 91 | 86 | 90
COc1ccc2c(Nc3ccc(/C(C)=N/OCCCN)cc3)c3ccoc3nc2c1 | 16 | 103 | 56 | 100 | 105 | 18
COc1ccc2c(Nc3ccc(S(N)(=O)=O)cc3)c3c(Cl)coc3nc2c1 | 17 | – | – | 90 | 97 | 33
C/C(=N\OCCCCN1CCOCC1)c1ccc(Nc2c3ccccc3nc3occ(Cl)c23)cc1 | 3 | 115 | 3 | 75 | 91 | -3
C/C(=N\OCCN1CCOCC1)c1ccc(Nc2c3ccccc3nc3occ(Cl)c23)cc1 | 16 | 121 | 32 | 112 | 107 | 54
COc1ccc2c(Nc3ccc(/C(C)=N/OCCCCN4CCOCC4)cc3)c3ccoc3nc2c1 | 21 | 110 | 44 | 83 | 89 | 75
COc1ccc2c(Nc3ccc(/C(C)=N/OCCCN(C)C)cc3)c3ccoc3nc2c1 | 5 | 90 | 3 | 59 | 82 | 2
NC(=O)c1ccc(Nc2c3ccccc3nc3occ(Cl)c23)cc1 | 97 | 97 | 97 | 93 | 97 | 92
C/C(=N\OCCCN(C)C)c1ccc(Nc2c3ccccc3nc3occc23)cc1 | 7 | 62 | 0 | 84 | 52 | 22
C/C(=N\OCCN1CCCCC1)c1ccc(Nc2c3ccccc3nc3occ(Cl)c23)cc1 | 3 | 120 | 31 | 121 | 101 | 26
COc1ccc2c(Nc3ccc(/C(C)=N/OCCCN)cc3)c3c(Cl)coc3nc2c1 | 8 | 109 | 48 | 101 | 91 | 3
COc1ccc2c(Nc3ccc(/C(C)=N/OCCN4CCCC4)cc3)c3ccoc3nc2c1 | 5 | 104 | 6 | 63 | 69 | 3
COc1ccc2c(Nc3ccc(/C(C)=N/OCCCN(C)C)cc3)c3c(Cl)coc3nc2c1 | 4 | 103 | 1 | 66 | 66 | 1
C/C(=N\OCCCCN1CCOCC1)c1ccc(Nc2c3ccccc3nc3occc23)cc1 | -1 | 125 | 2 | 76 | 118 | -2
COc1ccc2c(Nc3ccc(/C(C)=N/OCCN4CCCC4)cc3)c3c(Cl)coc3nc2c1 | 5 | 102 | 5 | 55 | 53 | 1
C/C(=N\OCCN(C)C)c1ccc(Nc2c3ccccc3nc3occc23)cc1 | 0 | 81 | -5 | 59 | 94 | 0
COc1ccc2c(Nc3ccc(/C(C)=N/OCCN(C)C)cc3)c3ccoc3nc2c1 | -1 | 91 | 1 | 67 | 75 | -1
C/C(=N\OCCN1CCCCC1)c1ccc(Nc2c3ccccc3nc3occc23)cc1 | -1 | 96 | -3 | 114 | 99 | 3
COc1ccc2c(Nc3ccc(C(N)=O)cc3)c3c(Cl)coc3nc2c1 | 77 | – | – | 90 | 96 | 66
O=C(O)c1ccc(Nc2c3ccccc3nc3occ(Cl)c23)cc1 | 81 | 80 | 73 | 62 | 89 | 61
C/C(=N\OCCN(C)C)c1ccc(Nc2c3ccccc3nc3occ(Cl)c23)cc1 | -1 | 71 | 2 | 70 | 68 | -3
COc1ccc2c(Nc3ccc(/C(C)=N/OCCN4CCCCC4)cc3)c3ccoc3nc2c1 | 9 | 106 | 44 | 77 | 84 | 2
C/C(=N\OCCN1CCCC1)c1ccc(Nc2c3ccccc3nc3occc23)cc1 | 1 | 66 | -3 | 64 | 54 | 6
COc1ccc2c(Nc3ccc(C(=O)NCCN(C)C)cc3)c3c(Cl)coc3nc2c1 | 60 | 119 | 68 | 97 | 112 | 44
CNC(=O)c1ccc(Nc2c3ccc(OC)cc3nc3occ(Cl)c23)cc1 | 27 | 52 | 35 | 72 | 58 | 47
COc1ccc2c(Nc3ccc(/C(C)=N/OCCCCN4CCOCC4)cc3)c3c(Cl)coc3nc2c1 | 20 | 110 | 99 | 96 | 87 | 5
